Results published in ChEMBL document CHEMBL1629465, “Efficient synthesis of novel 1,2,4-triazole fused acyclic and 21-28 membered macrocyclic and/or lariat macrocyclic oxaazathia crown compounds with potential antimicrobial activity” (2010).

The compounds below were run on Candida albicans (assay: Antimicrobial activity against Candida albicans RCMB 005003 at 2.5 mg/ml by agar diffusion technique). Conditions: read-out: DIZ.
Type: functional
How it was run: (§1)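 Agar well diffusion. Test compounds and reference standard drugs were diluted to 5.0, 2.5 and 1.0 mg/mL and applied to 0.6 cm wells. Inhibition zone beyond the control was scored as 0 (no inhibition), + (0.1–0.5 cm), ++ (0.6–1.0 cm) or +++ (1.0–1.5 cm).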

| Structure (SMILES) | zone of inhibition at 2500 µg/mL [mm] |
| --- | --- |
| S=c1[nH]nc(-c2cccnc2)n1/N=C\c1ccccc1OCCOCCOc1ccccc1/C=N\n1c(-c2cccnc2)n[nH]c1=S | 0 |
| Nn1c(SCCSc2nnc(-c3cccnc3)n2N)nnc1-c1cccnc1 | 1 |

Each compound was assayed on Escherichia coli (assay: Antimicrobial activity against Escherichia coli RCMB 103001 at 5 mg/ml by agar diffusion technique). Conditions: read-out: DIZ.
Type: functional
How it was run: as §1

| Structure (SMILES) | zone of inhibition at 5000 µg/mL [mm] |
| --- | --- |
| S=c1[nH]nc(-c2cccnc2)n1/N=C\c1ccccc1OCCOCCOc1ccccc1/C=N\n1c(-c2cccnc2)n[nH]c1=S | 0 |
| Nn1c(SCCSc2nnc(-c3cccnc3)n2N)nnc1-c1cccnc1 | 1 |

These compounds were tested on Penicillium italicum (assay: Antimicrobial activity against Penicillium italicum RCMB 001018 at 5 mg/ml by agar diffusion technique). Conditions: read-out: DIZ.
Type: functional
How it was run: as §1

| Structure (SMILES) | zone of inhibition at 5000 µg/mL [mm] |
| --- | --- |
| S=c1[nH]nc(-c2cccnc2)n1/N=C\c1ccccc1OCCOCCOc1ccccc1/C=N\n1c(-c2cccnc2)n[nH]c1=S | 1 |
| Nn1c(SCCSc2nnc(-c3cccnc3)n2N)nnc1-c1cccnc1 | 1 |

These compounds were tested on Staphylococcus aureus (assay: Antimicrobial activity against Staphylococcus aureus RCMB 106001 at 1 mg/ml by agar diffusion technique). Conditions: read-out: DIZ.
Type: functional
How it was run: as §1

| Structure (SMILES) | zone of inhibition at 1000 µg/mL [mm] |
| --- | --- |
| S=c1[nH]nc(-c2cccnc2)n1/N=C\c1ccccc1OCCOCCOc1ccccc1/C=N\n1c(-c2cccnc2)n[nH]c1=S | 0 |
| Nn1c(SCCSc2nnc(-c3cccnc3)n2N)nnc1-c1cccnc1 | 0 |

What follows are compounds tested on Pseudomonas aeruginosa (assay: Antimicrobial activity against Pseudomonas aeruginosa RCMB 102002 at 1 mg/ml by agar diffusion technique). Conditions: read-out: DIZ.
Type: functional
How it was run: as §1

| Structure (SMILES) | zone of inhibition at 1000 µg/mL [mm] |
| --- | --- |
| S=c1[nH]nc(-c2cccnc2)n1/N=C\c1ccccc1OCCOCCOc1ccccc1/C=N\n1c(-c2cccnc2)n[nH]c1=S | 0 |
| Nn1c(SCCSc2nnc(-c3cccnc3)n2N)nnc1-c1cccnc1 | 0 |

Each compound was assayed on Penicillium italicum (assay: Antimicrobial activity against Penicillium italicum RCMB 001018 at 1 mg/ml by agar diffusion technique). Conditions: read-out: DIZ.
Type: functional
How it was run: as §1

| Structure (SMILES) | zone of inhibition at 1000 µg/mL [mm] |
| --- | --- |
| S=c1[nH]nc(-c2cccnc2)n1/N=C\c1ccccc1OCCOCCOc1ccccc1/C=N\n1c(-c2cccnc2)n[nH]c1=S | 1 |
| Nn1c(SCCSc2nnc(-c3cccnc3)n2N)nnc1-c1cccnc1 | 0 |

These compounds were tested on Candida albicans (assay: Antimicrobial activity against Candida albicans RCMB 005003 at 5 mg/ml by agar diffusion technique). Conditions: read-out: DIZ.
Type: functional
How it was run: as §1

| Structure (SMILES) | zone of inhibition at 5000 µg/mL [mm] |
| --- | --- |
| S=c1[nH]nc(-c2cccnc2)n1/N=C\c1ccccc1OCCOCCOc1ccccc1/C=N\n1c(-c2cccnc2)n[nH]c1=S | 0 |
| Nn1c(SCCSc2nnc(-c3cccnc3)n2N)nnc1-c1cccnc1 | 1 |

These compounds were tested on Candida albicans (assay: Antimicrobial activity against Candida albicans RCMB 005003 at 1 mg/ml by agar diffusion technique). Conditions: read-out: DIZ.
Type: functional
How it was run: as §1

| Structure (SMILES) | zone of inhibition at 1000 µg/mL [mm] |
| --- | --- |
| S=c1[nH]nc(-c2cccnc2)n1/N=C\c1ccccc1OCCOCCOc1ccccc1/C=N\n1c(-c2cccnc2)n[nH]c1=S | 0 |
| Nn1c(SCCSc2nnc(-c3cccnc3)n2N)nnc1-c1cccnc1 | 1 |

These compounds were tested on Penicillium italicum (assay: Antimicrobial activity against Penicillium italicum RCMB 001018 at 2.5 mg/ml by agar diffusion technique). Conditions: read-out: DIZ.
Type: functional
How it was run: as §1

| Structure (SMILES) | zone of inhibition at 2500 µg/mL [mm] |
| --- | --- |
| S=c1[nH]nc(-c2cccnc2)n1/N=C\c1ccccc1OCCOCCOc1ccccc1/C=N\n1c(-c2cccnc2)n[nH]c1=S | 1 |
| Nn1c(SCCSc2nnc(-c3cccnc3)n2N)nnc1-c1cccnc1 | 1 |

What follows are compounds tested on Syncephalastrum racemosum (assay: Antimicrobial activity against Syncephalastrum racemosum RCMB 016001 at 2.5 mg/ml by agar diffusion technique). Conditions: read-out: DIZ.
Type: functional
How it was run: as §1

| Structure (SMILES) | zone of inhibition at 2500 µg/mL [mm] |
| --- | --- |
| S=c1[nH]nc(-c2cccnc2)n1/N=C\c1ccccc1OCCOCCOc1ccccc1/C=N\n1c(-c2cccnc2)n[nH]c1=S | 0 |
| Nn1c(SCCSc2nnc(-c3cccnc3)n2N)nnc1-c1cccnc1 | 0 |

These compounds were tested on Aspergillus fumigatus (assay: Antimicrobial activity against Aspergillus fumigatus RCMB 002008 at 2.5 mg/ml by agar diffusion technique). Conditions: read-out: DIZ.
Type: functional
How it was run: as §1

| Structure (SMILES) | zone of inhibition at 2500 µg/mL [mm] |
| --- | --- |
| S=c1[nH]nc(-c2cccnc2)n1/N=C\c1ccccc1OCCOCCOc1ccccc1/C=N\n1c(-c2cccnc2)n[nH]c1=S | 1 |
| Nn1c(SCCSc2nnc(-c3cccnc3)n2N)nnc1-c1cccnc1 | 0 |

The compounds below were run on Bacillus subtilis (assay: Antimicrobial activity against Bacillus subtilis RCMB 101001 at 5 mg/ml by agar diffusion technique). Conditions: read-out: DIZ.
Type: functional
How it was run: as §1

| Structure (SMILES) | zone of inhibition at 5000 µg/mL [mm] |
| --- | --- |
| S=c1[nH]nc(-c2cccnc2)n1/N=C\c1ccccc1OCCOCCOc1ccccc1/C=N\n1c(-c2cccnc2)n[nH]c1=S | 1 |
| Nn1c(SCCSc2nnc(-c3cccnc3)n2N)nnc1-c1cccnc1 | 0 |

The compounds below were run on Pseudomonas aeruginosa (assay: Antimicrobial activity against Pseudomonas aeruginosa RCMB 102002 at 2.5 mg/ml by agar diffusion technique). Conditions: read-out: DIZ.
Type: functional
How it was run: as §1

| Structure (SMILES) | zone of inhibition at 2500 µg/mL [mm] |
| --- | --- |
| S=c1[nH]nc(-c2cccnc2)n1/N=C\c1ccccc1OCCOCCOc1ccccc1/C=N\n1c(-c2cccnc2)n[nH]c1=S | 0 |
| Nn1c(SCCSc2nnc(-c3cccnc3)n2N)nnc1-c1cccnc1 | 0 |

What follows are compounds tested on Bacillus subtilis (assay: Antimicrobial activity against Bacillus subtilis RCMB 101001 at 2.5 mg/ml by agar diffusion technique). Conditions: read-out: DIZ.
Type: functional
How it was run: as §1

| Structure (SMILES) | zone of inhibition at 2500 µg/mL [mm] |
| --- | --- |
| S=c1[nH]nc(-c2cccnc2)n1/N=C\c1ccccc1OCCOCCOc1ccccc1/C=N\n1c(-c2cccnc2)n[nH]c1=S | 1 |
| Nn1c(SCCSc2nnc(-c3cccnc3)n2N)nnc1-c1cccnc1 | 0 |

These compounds were tested on Syncephalastrum racemosum (assay: Antimicrobial activity against Syncephalastrum racemosum RCMB 016001 at 1 mg/ml by agar diffusion technique). Conditions: read-out: DIZ.
Type: functional
How it was run: as §1

| Structure (SMILES) | zone of inhibition at 1000 µg/mL [mm] |
| --- | --- |
| S=c1[nH]nc(-c2cccnc2)n1/N=C\c1ccccc1OCCOCCOc1ccccc1/C=N\n1c(-c2cccnc2)n[nH]c1=S | 0 |
| Nn1c(SCCSc2nnc(-c3cccnc3)n2N)nnc1-c1cccnc1 | 0 |

The compounds below were run on Staphylococcus aureus (assay: Antimicrobial activity against Staphylococcus aureus RCMB 106001 at 5 mg/ml by agar diffusion technique). Conditions: read-out: DIZ.
Type: functional
How it was run: as §1

| Structure (SMILES) | zone of inhibition at 5000 µg/mL [mm] |
| --- | --- |
| S=c1[nH]nc(-c2cccnc2)n1/N=C\c1ccccc1OCCOCCOc1ccccc1/C=N\n1c(-c2cccnc2)n[nH]c1=S | 0 |
| Nn1c(SCCSc2nnc(-c3cccnc3)n2N)nnc1-c1cccnc1 | 1 |

Each compound was assayed on Aspergillus fumigatus (assay: Antimicrobial activity against Aspergillus fumigatus RCMB 002008 at 1 mg/ml by agar diffusion technique). Conditions: read-out: DIZ.
Type: functional
How it was run: as §1

| Structure (SMILES) | zone of inhibition at 1000 µg/mL [mm] |
| --- | --- |
| S=c1[nH]nc(-c2cccnc2)n1/N=C\c1ccccc1OCCOCCOc1ccccc1/C=N\n1c(-c2cccnc2)n[nH]c1=S | 0 |
| Nn1c(SCCSc2nnc(-c3cccnc3)n2N)nnc1-c1cccnc1 | 0 |

What follows are compounds tested on Staphylococcus aureus (assay: Antimicrobial activity against Staphylococcus aureus RCMB 106001 at 2.5 mg/ml by agar diffusion technique). Conditions: read-out: DIZ.
Type: functional
How it was run: as §1

| Structure (SMILES) | zone of inhibition at 2500 µg/mL [mm] |
| --- | --- |
| S=c1[nH]nc(-c2cccnc2)n1/N=C\c1ccccc1OCCOCCOc1ccccc1/C=N\n1c(-c2cccnc2)n[nH]c1=S | 0 |
| Nn1c(SCCSc2nnc(-c3cccnc3)n2N)nnc1-c1cccnc1 | 0 |

Each compound was assayed on Bacillus subtilis (assay: Antimicrobial activity against Bacillus subtilis RCMB 101001 at 1 mg/ml by agar diffusion technique). Conditions: read-out: DIZ.
Type: functional
How it was run: as §1

| Structure (SMILES) | zone of inhibition at 1000 µg/mL [mm] |
| --- | --- |
| S=c1[nH]nc(-c2cccnc2)n1/N=C\c1ccccc1OCCOCCOc1ccccc1/C=N\n1c(-c2cccnc2)n[nH]c1=S | 1 |
| Nn1c(SCCSc2nnc(-c3cccnc3)n2N)nnc1-c1cccnc1 | 0 |

The compounds below were run on Escherichia coli (assay: Antimicrobial activity against Escherichia coli RCMB 103001 at 1 mg/ml by agar diffusion technique). Conditions: read-out: DIZ.
Type: functional
How it was run: as §1

| Structure (SMILES) | zone of inhibition at 1000 µg/mL [mm] |
| --- | --- |
| S=c1[nH]nc(-c2cccnc2)n1/N=C\c1ccccc1OCCOCCOc1ccccc1/C=N\n1c(-c2cccnc2)n[nH]c1=S | 0 |
| Nn1c(SCCSc2nnc(-c3cccnc3)n2N)nnc1-c1cccnc1 | 0 |

The compounds below were run on Escherichia coli (assay: Antimicrobial activity against Escherichia coli RCMB 103001 at 2.5 mg/ml by agar diffusion technique). Conditions: read-out: DIZ.
Type: functional
How it was run: as §1

| Structure (SMILES) | zone of inhibition at 2500 µg/mL [mm] |
| --- | --- |
| S=c1[nH]nc(-c2cccnc2)n1/N=C\c1ccccc1OCCOCCOc1ccccc1/C=N\n1c(-c2cccnc2)n[nH]c1=S | 0 |
| Nn1c(SCCSc2nnc(-c3cccnc3)n2N)nnc1-c1cccnc1 | 0 |

These compounds were tested on Aspergillus fumigatus (assay: Antimicrobial activity against Aspergillus fumigatus RCMB 002008 at 5 mg/ml by agar diffusion technique). Conditions: read-out: DIZ.
Type: functional
How it was run: as §1

| Structure (SMILES) | zone of inhibition at 5000 µg/mL [mm] |
| --- | --- |
| S=c1[nH]nc(-c2cccnc2)n1/N=C\c1ccccc1OCCOCCOc1ccccc1/C=N\n1c(-c2cccnc2)n[nH]c1=S | 1 |
| Nn1c(SCCSc2nnc(-c3cccnc3)n2N)nnc1-c1cccnc1 | 0 |

These compounds were tested on Syncephalastrum racemosum (assay: Antimicrobial activity against Syncephalastrum racemosum RCMB 016001 at 5 mg/ml by agar diffusion technique). Conditions: read-out: DIZ.
Type: functional
How it was run: as §1

| Structure (SMILES) | zone of inhibition at 5000 µg/mL [mm] |
| --- | --- |
| S=c1[nH]nc(-c2cccnc2)n1/N=C\c1ccccc1OCCOCCOc1ccccc1/C=N\n1c(-c2cccnc2)n[nH]c1=S | 1 |
| Nn1c(SCCSc2nnc(-c3cccnc3)n2N)nnc1-c1cccnc1 | 0 |

These compounds were tested on Pseudomonas aeruginosa (assay: Antimicrobial activity against Pseudomonas aeruginosa RCMB 102002 at 5 mg/ml by agar diffusion technique). Conditions: read-out: DIZ.
Type: functional
How it was run: as §1

| Structure (SMILES) | zone of inhibition at 5000 µg/mL [mm] |
| --- | --- |
| S=c1[nH]nc(-c2cccnc2)n1/N=C\c1ccccc1OCCOCCOc1ccccc1/C=N\n1c(-c2cccnc2)n[nH]c1=S | 0 |
| Nn1c(SCCSc2nnc(-c3cccnc3)n2N)nnc1-c1cccnc1 | 0 |
